# MrgX1 antagonist: human MrgX1 receptor antagonism, primary screen; Q96LB2; MRGX1-HEK293 calcium flux, Fluo-4, BAM8-22 antagonism; active compounds read low; B-score at 10 µM; 310,000 tested, 1.3% active;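 active means calcium-response B-score plate-corrected more than 3 library SD below zero, starting fluorescence within 5 deviations, no agonist response on first addition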;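 further: peak minus trough fluorescence over baseline after final BAM8-22 challenge near maximal dose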
# Target sequence (Q96LB2 whole entry, looked up): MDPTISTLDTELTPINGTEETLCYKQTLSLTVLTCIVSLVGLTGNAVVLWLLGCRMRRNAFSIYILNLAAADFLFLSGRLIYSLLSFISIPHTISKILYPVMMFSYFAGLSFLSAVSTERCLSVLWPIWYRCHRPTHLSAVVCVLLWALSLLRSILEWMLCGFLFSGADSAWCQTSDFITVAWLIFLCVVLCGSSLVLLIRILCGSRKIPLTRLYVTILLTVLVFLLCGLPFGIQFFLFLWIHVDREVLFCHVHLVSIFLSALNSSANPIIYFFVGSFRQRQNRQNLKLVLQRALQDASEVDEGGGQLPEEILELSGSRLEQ
# RGS4 inh: human RGS4 inhibition; HEK293 M3R/RGS4 inducible, Fluo-4 calcium flux; active compounds read high; triggered by carbachol at its EC20; B-score at 10 µM; 310,000 tested, 0.45% active; AID 463165;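 active means B-score, a plate-corrected calcium signal, over three deviations above library mean, with baseline fluorescence within five deviations of library mean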;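 further: RGS4 expression induced by doxycycline in cells with stable M3 receptor; B-score is computed from the integrated fluorescence ratio over baseline after carbachol; higher B-score means a larger calcium signal and so more RGS4 inhibition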
# RGS4 act: potentiators or activators of RGS4 | HEK293 M3R/inducible RGS4, carbachol calcium flux Fluo4; active compounds read low | B-score at 10 µM | 310,000 tested, 0.92% active | AID 463111;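 active means B-score of the integrated calcium signal more than 4 SD below the library mean, with starting fluorescence not abnormally high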;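 further: negative B-score means reduced calcium response which marks RGS4 activation or potentiation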
#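 Material: M3R-expressing HEK293 line, RGS4 induced by doxycycline | Schedule: Overnight RGS4 induction, 30 min dye load 37 °C, 20 min compound RT | Measured by: Fluo4 fluorescence kinetic imaging of calcium | Read-out: Integrated calcium ratio converted to B score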
# MrgX1 ag: activates human MrgX1 receptor signaling. MrgX1-HEK293 cells, Fluo-4 calcium fluorescence, agonist mode; active compounds read high. B-score at 10 µM. 310,000 tested, 0.44% active. Q96LB2;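 active means calcium response B-score plate-corrected fluorescence ratio at least 3 library SD, with starting fluorescence B-score inside 5 SD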
#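 Material: HEK293 cells stably expressing human MrgX1 receptor | Quantity: 15,000 cells per well | Times: Cells plated overnight, dye loaded 0.5 h 37 °C, 0.5 h room temperature | Measured by: Kinetic Fluo-4 NW fluorescence of intracellular calcium | Control set: Positive and negative controls per plate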
# PHOSPHO1 block: blocks human PHOSPHO1 phosphatase activity. Q8TCT1. inhibition, % at 13.3 µM. recombinant PHOSPHO1, absorbance phosphatase assay. AID 1565. 290,000 tested, 1.1% active; in the data active means inhibition above about 60%
# Target sequence (Q8TCT1 whole entry, looked up): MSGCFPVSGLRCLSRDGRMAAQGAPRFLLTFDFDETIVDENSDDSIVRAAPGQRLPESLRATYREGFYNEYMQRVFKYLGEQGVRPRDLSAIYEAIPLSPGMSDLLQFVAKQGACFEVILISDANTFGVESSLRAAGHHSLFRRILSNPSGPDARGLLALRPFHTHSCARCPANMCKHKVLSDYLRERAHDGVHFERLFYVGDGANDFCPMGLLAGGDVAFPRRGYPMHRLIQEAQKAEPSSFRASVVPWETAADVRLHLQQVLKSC
# MrgX1 allo act: allosterically activates human MrgX1 receptor signaling; Q96LB2; MrgX1-HEK293, Fluo-4 calcium flux, FDSS; active compounds read high; B-score at 10 µM; 310,000 tested, 0.63% active;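 active means plate-corrected calcium response at least 3 library SD above typical, normal starting fluorescence, not activating the receptor alone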;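 further: compound read alongside a low EC10 to EC30 dose of BAM8-22 agonist; peak minus trough fluorescence over baseline measured at the second addition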
# Numbers without * were called inactive; i = inactive; · = no result given. An excerpt weighted towards active compounds, which were near 4.5% of everything screened.
SMILES,MrgX1 antagonist,RGS4 inh,RGS4 act,MrgX1 ag,PHOSPHO1 block,MrgX1 allo act
CCOc1ccc2c(c1)[nH]c(=S)n2C,i,i,i,i,79*,i
O=C(N/N=C/c1cc(Cl)ccc1O)c1ccncc1,-5.1*,i,i,i,20,i
N#Cc1c(SCc2ccccc2)sc(C(=O)c2ccccc2)c1N,i,i,i,i,73*,i
CC(C(=O)NCc1ccco1)c1ccc([N+](=O)[O-])cc1 (stereo not drawn),-4.5*,i,i,i,53,i
O=C(O)c1ccc2c(=O)n3c(nc2c1)/C(=C/c1cccc(Cl)c1Cl)CCCC3,i,i,i,i,-10,i
CCC(=O)Nc1ccc(C(=O)NNC(=O)COc2cc(C)ccc2C)cc1,i,i,i,i,1,i
Cc1cccc(NC(=S)NNC(=O)COc2ccc(Cl)cc2Cl)c1,i,i,i,i,9,10*
COc1ccc(NC(=O)CSc2nc(N)c(C(=O)Nc3ccc(N(C)C)cc3)s2)cc1,i,·,·,i,66*,i
Cc1cc(C(=O)CSc2nnnn2-c2ccccc2)c(C)n1CCc1ccccc1,i,i,i,i,84*,i
CN(C)c1ccc(N=c2sc3ccccc3n2C)cc1,i,i,i,i,94*,i
COc1ccc(-n2c(-c3ccc(Br)cc3)c[n+]3c2CCCCC3)cc1,i,i,i,i,68*,i
CC(=O)Nc1ccc(S(=O)(=O)NNC(=S)NCc2ccco2)cc1,i,i,i,i,37,i
CCn1c(SCC(=O)c2[nH]c(C)c(C(C)=O)c2C)nnc1-c1ccccc1,i,i,i,i,75*,i
COc1ccc(NC(=O)CSc2nc3c([nH]c4ccccc43)c(=O)n2C)c(OC)c1,i,i,i,i,8,i
Cc1ccc(N2C(=S)N=C(Nc3ccccc3C)C23CCOC(C)(C)C3)cc1 (stereo not drawn),i,i,i,i,70*,i
Cc1cc(O)c(C(C[N+](=O)[O-])c2ccc(Cl)cc2)c(=O)o1 (stereo not drawn),i,i,i,i,-2,i
O=C(/C=C/c1ccccc1Br)c1ccc2c(c1)OCO2,i,i,-11*,i,28,i
CC(C)(C)c1ccc(C(=O)Nc2cccc3c(=O)[nH][nH]c(=O)c23)cc1,i,i,i,i,-10,i
c1ccc(N2CC[N+]3(CCCC3)CC2)nc1,i,i,i,i,2,i
COc1ccccc1NC(=O)C1=C(C)NC(=O)NC1c1cccc(OC)c1OC (stereo not drawn),i,i,i,i,5,i
Cc1ccc(-n2c([C@@H]3C[C@H]3c3ccccc3)n[nH]c2=S)cc1,i,i,i,i,3,i
CCCC[n+]1c2ccccc2cc2ccccc21,i,i,i,32*,-64,i
CCOC(=O)[C@H]1[C@H]2COc3ccc(C)cc3[C@@H]2N2C(=O)c3cc(Cl)ccc3NC(=O)[C@@]12C,i,·,·,i,·,i
Cc1cc(O)ccc1Nc1nc2ccccc2nc1Nc1ccc(O)cc1C,i,i,i,i,97*,i
C=CCn1c(Sc2ncc([N+](=O)[O-])s2)n[nH]c1=O,-9.2*,i,-8*,i,-4,i
SMILES,MrgX1 antagonist,RGS4 inh,RGS4 act,MrgX1 ag,PHOSPHO1 block,MrgX1 allo act
CC(C)(C)c1nnc2sc(SC/C(O)=C(\C#N)c3nc4ccccc4[nH]3)nn2c1=O,i,i,i,i,71*,i
C=CCC(C)(NCc1ccccc1)c1ccc(C)cc1 (stereo not drawn),i,i,i,i,-7,7.6*
COc1ccc(NC(=O)C/C(C)=N/NC(=O)C(=O)NC2CCCCC2)c(OC)c1,i,i,i,i,-3,9.2*
O=C(NCCN1CCC(Cc2ccccc2)CC1)C1CCN(S(=O)(=O)N2CCC3(CC2)OCCO3)CC1,i,i,i,i,-2,i
Cc1c(N2C(=O)c3ccc(Br)cc3C2=O)c(=O)n(-c2ccccc2)n1C,i,i,i,i,34,i
CCSc1nnc(NC(=O)Cn2cnc3c2c(=O)n(C)c(=O)n3C)s1,i,i,i,i,-77,i
Cc1cccn2c(=O)c3cc(C#N)c(=NC(=O)c4ccccc4)n(Cc4ccco4)c3nc12,-4.9*,i,i,i,·,i
CC/C(=N/Nc1ccc(Cl)cc1)c1cnnc(SC)n1,i,i,i,i,2,i
N#Cc1c(N)n(Cc2ccccc2)c(=O)c2cc([N+](=O)[O-])ccc12,i,i,i,i,23,i
COc1c(F)c(F)c(C(=O)Nc2c(C)cc(Br)cc2C)c(F)c1F,i,i,i,i,32,i
CCOc1ncccc1C(=O)NCCc1ccc(Cl)cc1,i,i,i,i,2,i
CN(C)CCC(=O)C(Cc1ccccc1)c1ccccc1 (stereo not drawn),i,i,i,i,·,i
CCn1nc(NS(=O)(=O)c2ccc(C)cc2)c2cc3ccccc3nc21,i,i,i,i,42,i
Fc1ccc(CN2CCCCCCC2)cc1F,i,i,i,i,27,i
CCn1c(=O)c2c(nc(SCC(=O)Nc3ccccc3)n2C)n(C)c1=O,i,i,i,i,27,i
COc1c2c(nc3occc13)C(CC=C(C)C)(OC)C(=O)C=C2 (stereo not drawn),i,i,i,i,1,12*
O=C1/C(=C/c2ccncc2)SC(=S)N1Cc1ccccc1,i,i,i,i,1,i
Cc1cc([N+](=O)[O-])cc(/C=N\NC(=O)C2COc3ccccc3O2)c1O (stereo not drawn),i,i,i,i,20,i
CCCCNc1c(-c2ccc(SC3CCCCC3)cc2)nc2ccccn12,i,i,i,i,·,i
N#CCCn1c(=S)[nH]c2ccccc21,i,i,i,i,88*,i
COc1ccccc1NS(=O)(=O)c1ccc(O)c(C(=O)OCc2cccc([N+](=O)[O-])c2)c1,-6.5*,i,i,i,20,i
CC(=O)Nc1cc(C(=O)N2CCc3ccccc3C2)ccc1Sc1ccc(Cl)cc1,i,i,-8*,i,27,i
CCCCn1c(NC(=O)c2ccccc2)c(C#N)c2nc3ccccc3nc21,·,·,·,·,33,·

# Source: PubChem BioAssay
